≈ marks a conversion by molar mass, not a printed value.
Key:
[1] = test system: Staphylococcus aureus; experiment: Antibacterial activity against Staphylococcus aureus ATCC 25923 after 18 to 24 hrs by NCCLS M100-S11 two fold serial dilution method; assay type: functional; conditions: ATCC25923
[2] = test system: Pseudomonas aeruginosa; experiment: Antibacterial activity against Pseudomonas aeruginosa 09-33 after 18 to 24 hrs by NCCLS M100-S11 two fold serial dilution method; assay type: functional
[3] = test system: Enterococcus faecalis; experiment: Antibacterial activity against Enterococcus faecalis 08-10 after 18 to 24 hrs by NCCLS M100-S11 two fold serial dilution method; assay type: functional
[4] = test system: Pseudomonas aeruginosa; experiment: Antibacterial activity against Pseudomonas aeruginosa 09-34 after 18 to 24 hrs by NCCLS M100-S11 two fold serial dilution method; assay type: functional
[5] = test system: Enterococcus faecalis; experiment: Antibacterial activity against Enterococcus faecalis 08-12 after 18 to 24 hrs by NCCLS M100-S11 two fold serial dilution method; assay type: functional
[6] = test system: Staphylococcus epidermidis; experiment: Antibacterial activity against methicillin-sensitive Staphylococcus epidermidis 09-6 after 18 to 24 hrs by NCCLS M100-S11 two fold serial dilution method; assay type: functional
Outline: (§1)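 Two-fold serial dilution in agar medium. MIC read as the lowest concentration giving complete inhibition of bacterial growth after incubation at 35 °C for 18–24 h.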

[7] = test system: Pseudomonas aeruginosa; experiment: Antibacterial activity against Pseudomonas aeruginosa 09-32 after 18 to 24 hrs by NCCLS M100-S11 two fold serial dilution method; assay type: functional
[8] = test system: Escherichia coli; experiment: Antibacterial activity against Escherichia coli 08-21 after 18 to 24 hrs by NCCLS M100-S11 two fold serial dilution method; assay type: functional
[9] = test system: Streptococcus pneumoniae; experiment: Antibacterial activity against Streptococcus pneumoniae 08-2 after 18 to 24 hrs by NCCLS M100-S11 two fold serial dilution method; assay type: functional
[10] = test system: Enterococcus faecium; experiment: Antibacterial activity against Enterococcus faecium 08-7 after 18 to 24 hrs by NCCLS M100-S11 two fold serial dilution method; assay type: functional
[11] = test system: Escherichia coli; experiment: Antibacterial activity against Escherichia coli ATCC 25922 after 18 to 24 hrs by NCCLS M100-S11 two fold serial dilution method; assay type: functional; conditions: ATCC25922
[12] = test system: Pseudomonas aeruginosa; experiment: Antibacterial activity against Pseudomonas aeruginosa ATCC 27853 after 18 to 24 hrs by NCCLS M100-S11 two fold serial dilution method; assay type: functional
[13] = test system: Streptococcus pneumoniae; experiment: Antibacterial activity against Streptococcus pneumoniae 08-4 after 18 to 24 hrs by NCCLS M100-S11 two fold serial dilution method; assay type: functional
[14] = test system: Staphylococcus epidermidis; experiment: Antibacterial activity against methicillin-sensitive Staphylococcus epidermidis 09-3 after 18 to 24 hrs by NCCLS M100-S11 two fold serial dilution method; assay type: functional; outline: as §1
[15] = test system: Staphylococcus aureus; experiment: Antibacterial activity against methicillin-resistant Staphylococcus aureus 08-1 after 18 to 24 hrs by NCCLS M100-S11 two fold serial dilution method; assay type: functional; outline: as §1
[16] = test system: Staphylococcus aureus; experiment: Antibacterial activity against methicillin-sensitive Staphylococcus aureus 08-1 after 18 to 24 hrs by NCCLS M100-S11 two fold serial dilution method; assay type: functional
[17] = test system: Klebsiella pneumoniae; experiment: Antibacterial activity against Klebsiella pneumoniae 09-23 after 18 to 24 hrs by NCCLS M100-S11 two fold serial dilution method; assay type: functional
[18] = test system: Escherichia coli; experiment: Antibacterial activity against Escherichia coli 08-22 after 18 to 24 hrs by NCCLS M100-S11 two fold serial dilution method; assay type: functional
[19] = Cytotoxicity against african green monkey Vero cells after 72 hrs by MTT assay; assay type: cell-based; conditions: chlorocebus sabaeus
Outline: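 Vero cells were kept in Minimum Essential Medium with Earle's salts plus 10% fetal bovine serum at 37 °C under 5% CO₂. Cells were seeded at 1 × 10⁴ per well and allowed to recover 24 h. Medium was then replaced with assay medium containing compound or no drug, and cells were exposed for 72 h. CC₅₀ is the 50% cellular cytotoxic concentration.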

[20] = test system: Staphylococcus epidermidis; experiment: Antibacterial activity against methicillin-resistant Staphylococcus epidermidis 09-4 after 18 to 24 hrs by NCCLS M100-S11 two fold serial dilution method; assay type: functional; outline: as §1
[21] = test system: Klebsiella pneumoniae; experiment: Antibacterial activity against Klebsiella pneumoniae 09-22 after 18 to 24 hrs by NCCLS M100-S11 two fold serial dilution method; assay type: functional
[22] = test system: Enterococcus faecium; experiment: Antibacterial activity against Enterococcus faecium 08-2 after 18 to 24 hrs by NCCLS M100-S11 two fold serial dilution method; assay type: functional
[23] = test system: Pseudomonas aeruginosa; experiment: Ratio of levofloxacin MIC to compound MIC for Pseudomonas aeruginosa 09-32; assay type: functional
[24] = test system: Pseudomonas aeruginosa; experiment: Ratio of levofloxacin MIC to compound MIC for Pseudomonas aeruginosa 09-33; assay type: functional
[25] = test system: Pseudomonas aeruginosa; experiment: Ratio of levofloxacin MIC to compound MIC for Pseudomonas aeruginosa ATCC 27853; assay type: functional
[26] = test system: Pseudomonas aeruginosa; experiment: Ratio of levofloxacin MIC to compound MIC for Pseudomonas aeruginosa 09-34; assay type: functional

| Compound | MIC [1] [µg/mL] | MIC [2] [µg/mL] | MIC [3] [µg/mL] | MIC [4] [µg/mL] | MIC [5] [µg/mL] | MIC [6] [µg/mL] | MIC [7] [µg/mL] | MIC [8] [µg/mL] | MIC [9] [µg/mL] | MIC [10] [µg/mL] | MIC [11] [µg/mL] | MIC [12] [µg/mL] | MIC [13] [µg/mL] | MIC [14] [µg/mL] | MIC [15] [µg/mL] | MIC [16] [µg/mL] | MIC [17] [µg/mL] | MIC [18] [µg/mL] | CC50 at 72 h [19] [µg/mL] | MIC [20] [µg/mL] | other results |
| --- | --- | --- | --- | --- | --- | --- | --- | --- | --- | --- | --- | --- | --- | --- | --- | --- | --- | --- | --- | --- | --- |
| COc1c(N2CCN(CC/C(C)=N/O)C(C)C2)c(F)cc2c(=O)c(C(=O)O)cn(C3CC3)c12 (stereo unspecified) | 2 (≈ 4.34 µM) | > 128 | > 128 | 8 (≈ 17.4 µM) | > 128 | 0.25 (≈ 0.543 µM) | 4 (≈ 8.69 µM) | 64 (≈ 139 µM) | 32 (≈ 69.5 µM) | 64 (≈ 139 µM) | 16 (≈ 34.7 µM) | 8 (≈ 17.4 µM) | 4 (≈ 8.69 µM) | 0.25 (≈ 0.543 µM) | 32 (≈ 69.5 µM) | 32 (≈ 69.5 µM) | 8 (≈ 17.4 µM) | 64 (≈ 139 µM) | 44.2 (≈ 96 µM) | 0.25 (≈ 0.543 µM) | MIC [21]: 64 µg/mL (≈ 139 µM); MIC [22]: 64 µg/mL (≈ 139 µM) |
| CO/N=C(\C)CCN1CCN(c2c(F)cc3c(=O)c(C(=O)O)cn(C4CC4)c3c2OC)CC1C (stereo unspecified) | 0.5 (≈ 1.05 µM) | > 128 | > 128 | > 128 | > 128 | 1 (≈ 2.11 µM) | 128 (≈ 270 µM) | > 128 | > 128 | > 128 | 128 (≈ 270 µM) | 128 (≈ 270 µM) | > 128 | 0.5 (≈ 1.05 µM) | > 128 | 2 (≈ 4.21 µM) | > 128 | > 128 | 157 (≈ 332 µM) | 2 (≈ 4.21 µM) | MIC [21]: > 128 µg/mL; MIC [22]: > 128 µg/mL |
| CCO/N=C(\C)CCN1CCN(c2c(F)cc3c(=O)c(C(=O)O)cn(C4CC4)c3c2OC)CC1C (stereo unspecified) | 64 (≈ 131 µM) | > 128 | > 128 | > 128 | > 128 | 0.5 (≈ 1.02 µM) | 128 (≈ 262 µM) | > 128 | 128 (≈ 262 µM) | > 128 | > 128 | > 128 | > 128 | 0.5 (≈ 1.02 µM) | 16 (≈ 32.7 µM) | 128 (≈ 262 µM) | > 128 | > 128 | 88.4 (≈ 181 µM) | 0.5 (≈ 1.02 µM) | MIC [21]: 128 µg/mL (≈ 262 µM); MIC [22]: > 128 µg/mL |
| COc1c(N2CCN(CC/C(C)=N/NC(N)=O)C(C)C2)c(F)cc2c(=O)c(C(=O)O)cn(C3CC3)c12 (stereo unspecified) | 0.5 (≈ 0.995 µM) | 16 (≈ 31.8 µM) | 8 (≈ 15.9 µM) | 2 (≈ 3.98 µM) | 8 (≈ 15.9 µM) | 0.25 (≈ 0.497 µM) | 0.25 (≈ 0.497 µM) | 8 (≈ 15.9 µM) | 8 (≈ 15.9 µM) | 8 (≈ 15.9 µM) | 2 (≈ 3.98 µM) | 4 (≈ 7.96 µM) | 2 (≈ 3.98 µM) | 0.25 (≈ 0.497 µM) | 2 (≈ 3.98 µM) | 1 (≈ 1.99 µM) | 2 (≈ 3.98 µM) | 4 (≈ 7.96 µM) | 31.2 (≈ 62.2 µM) | 1 (≈ 1.99 µM) | MIC [21]: 1 µg/mL (≈ 1.99 µM); MIC [22]: 8 µg/mL (≈ 15.9 µM) |
| COc1c(N2CCN(CC/C(C)=N/Nc3ccccc3)C(C)C2)c(F)cc2c(=O)c(C(=O)O)cn(C3CC3)c12 (stereo unspecified) | 0.06 (≈ 0.112 µM) | 0.5 (≈ 0.933 µM) | 0.5 (≈ 0.933 µM) | 0.25 (≈ 0.467 µM) | 1 (≈ 1.87 µM) | 0.25 (≈ 0.467 µM) | 0.5 (≈ 0.933 µM) | 1 (≈ 1.87 µM) | 0.5 (≈ 0.933 µM) | 0.5 (≈ 0.933 µM) | 0.25 (≈ 0.467 µM) | 0.5 (≈ 0.933 µM) | 0.25 (≈ 0.467 µM) | 0.06 (≈ 0.112 µM) | 0.25 (≈ 0.467 µM) | 0.125 (≈ 0.233 µM) | 1 (≈ 1.87 µM) | 1 (≈ 1.87 µM) | 62.5 (≈ 117 µM) | 0.06 (≈ 0.112 µM) | Ratio [23]: 2; Ratio [24]: 2; Ratio [25]: 2; Ratio [26]: 2; MIC [21]: 0.5 µg/mL (≈ 0.933 µM); MIC [22]: 0.5 µg/mL (≈ 0.933 µM) |
| COc1c(N2CCN(O)C(C)C2)c(F)cc2c(=O)c(C(=O)O)cn(C3CC3)c12 (stereo unspecified) | 0.125 (≈ 0.319 µM) | 32 (≈ 81.8 µM) | 16 (≈ 40.9 µM) | 4 (≈ 10.2 µM) | 16 (≈ 40.9 µM) | 0.25 (≈ 0.639 µM) | 2 (≈ 5.11 µM) | 16 (≈ 40.9 µM) | 16 (≈ 40.9 µM) | 16 (≈ 40.9 µM) | 4 (≈ 10.2 µM) | 4 (≈ 10.2 µM) | 2 (≈ 5.11 µM) | 0.25 (≈ 0.639 µM) | 0.25 (≈ 0.639 µM) | 0.25 (≈ 0.639 µM) | 16 (≈ 40.9 µM) | 16 (≈ 40.9 µM) | 19.7 (≈ 50.3 µM) | 0.25 (≈ 0.639 µM) | MIC [21]: 2 µg/mL (≈ 5.11 µM); MIC [22]: 16 µg/mL (≈ 40.9 µM) |

Source: ChEMBL document CHEMBL1817648, “Synthesis and in vitro antibacterial activity of a series of novel gatifloxacin derivatives” (Eur J Med Chem, 2011)
